MC4R ag barr – activates human MC4R beta-arrestin recruitment; actives 0.98% (n = 360,000); AID 540308; activation, % at 8.9 µM; U2OS MC4R beta-arrestin complementation, luminescence; percent of melanotan II response, DMSO zero;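 active means activation above a per-plate cutoff, the mean activation of sample wells on that plate plus 3 SD, cut at about 8% in these data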
B2AR ag – human beta-2 adrenergic receptor agonism by FAP; P07550; Am2.2-beta2AR cells, FAP receptor internalization, flow cytometry; response, % (test concentration not listed); actives 0.43% (n = 340,000); AID 504454;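 active means response above a set limit, near 3 SD of response in nonfluorescent compounds, cut at about 42% in these data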
ABHD5 PLIN5 PPI – inhibitors of human ABHD5-perilipin-5 interaction; inhibition, % at 4 µM; Split G. princeps luciferase complementation, luminescence, 4 h; actives 0.78% (n = 360,000); AID 602281;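 active means inhibition above the mean inhibition across every tested compound plus 3 SD, cut at about 22% in these data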;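 further: 0% = DMSO only wells and the 100% control is not disclosed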
Target sequence (Q00G26 whole entry, looked up): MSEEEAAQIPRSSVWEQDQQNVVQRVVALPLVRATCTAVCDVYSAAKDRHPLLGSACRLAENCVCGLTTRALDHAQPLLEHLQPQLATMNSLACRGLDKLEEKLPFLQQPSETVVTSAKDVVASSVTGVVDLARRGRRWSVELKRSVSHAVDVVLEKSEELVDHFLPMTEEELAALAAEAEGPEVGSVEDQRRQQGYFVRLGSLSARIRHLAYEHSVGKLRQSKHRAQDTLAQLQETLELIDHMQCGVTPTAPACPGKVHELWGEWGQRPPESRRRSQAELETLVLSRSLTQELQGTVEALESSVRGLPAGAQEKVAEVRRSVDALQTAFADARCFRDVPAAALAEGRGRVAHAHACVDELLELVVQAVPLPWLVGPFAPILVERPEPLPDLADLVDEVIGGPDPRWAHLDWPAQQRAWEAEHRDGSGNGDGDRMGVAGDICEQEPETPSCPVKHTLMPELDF
Target sequence (Q8WTS1 whole entry, looked up): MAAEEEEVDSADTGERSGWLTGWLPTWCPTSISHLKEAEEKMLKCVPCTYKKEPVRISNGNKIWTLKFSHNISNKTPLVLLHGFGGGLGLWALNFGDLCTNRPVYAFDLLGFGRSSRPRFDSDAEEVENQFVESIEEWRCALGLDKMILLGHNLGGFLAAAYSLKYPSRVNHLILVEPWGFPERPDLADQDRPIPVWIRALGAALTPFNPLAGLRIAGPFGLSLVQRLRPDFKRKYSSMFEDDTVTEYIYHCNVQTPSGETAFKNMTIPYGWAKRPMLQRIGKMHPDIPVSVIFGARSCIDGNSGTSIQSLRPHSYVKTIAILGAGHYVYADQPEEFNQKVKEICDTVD
MC4R antag cAMP – blocks human MC4R cAMP signaling; MC4R-expressing cells, MTII-stimulated cAMP, LANCE TR-FRET; actives 0.48% (n = 360,000); AID 540295; inhibition, % at 6.5 µM;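 active means inhibition above its plate's cutoff, the mean of tested wells on that plate plus 3 SD, cut at about 29% in these data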;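 further: 0% = Melanotan II alone and 100% = Melanotan II plus saturating MCL0020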
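Assay system: human MC4R-expressing U2OS cells; reagent: Melanotan II stimulation of cells; dosing: 6.5 µM single dose; timing: compound 30 min, challenge 1 h, detection 1 h; signal: TR-FRET cAMP assay; replicates: one well per compound, no replicates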
PfG6PD inh – PfG6PD (Plasmodium falciparum) enzyme inhibition | actives 0.78% (n = 350,000) | PfGluPho enzyme, NADPH resazurin-diaphorase fluorescence | inhibition, % at 20 µM;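 active means inhibition reaching at least a set limit at 20 µM in the primary screen, cut at about 59% in these data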;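 further: 0% = DMSO wells with substrate and 100% = DMSO wells lacking glucose-6-phosphate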
PfGluPho conf – PfG6PD inhibition, single-dose confirmed; actives 34% (n = 2,400); shares compounds with PfG6PD inh; inhibition, % at 20 µM; AID 504753; recombinant PfGluPho, NADPH-diaphorase-resazurin fluorescence;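 active means inhibition of at least 50% at 20 µM in any single replicate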;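 further: 0% = DMSO with substrate and 100% = DMSO lacking glucose-6-phosphate substrate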
Diaphorase 10uM – inhibits diaphorase or oxidizes, flagging false PfG6PD hits; shares compounds with PfG6PD inh; diaphorase-coupled resazurin reduction, fluorescence, NADPH 10 uM; inhibition, % at 20 µM; actives 39% (n = 820);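 active means average inhibition reaching 50% or more with the compound at 20 µM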;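 further: resorufin red fluorescence formed as diaphorase reduces resazurin using NADPH; 0% = DMSO with enzyme and 100% = DMSO without enzyme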
Diaphorase 30uM – diaphorase inhibition or oxidation at 30 uM NADPH; inhibition, % at 20 µM; actives 29% (n = 820); shares compounds with PfG6PD inh; AID 504863; Diaphorase/resazurin coupled assay, resorufin fluorescence;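 active means inhibition averaging 50% or more, tested at 20 µM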;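 further: 0% = DMSO with enzyme and 100% = DMSO wells lacking diaphorase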
U2OS cAMP counter – counter-screen for MC4R antagonists: nonselective cAMP signaling inhibitors; inhibition, % at 6.5 µM; shares compounds with MC4R antag cAMP; parental U2OS, forskolin cAMP, LANCE TR-FRET; actives 26% (n = 1,600);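 active means mean inhibition over triplicates above the low-control well mean plus 3 SD, set per campaign, cut at about 13% in these data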;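 further: signal is single emission at 671 nm which falls as cellular cAMP rises; 0% = forskolin-stimulated wells and 100% = buffer without forskolin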
MC4R cAMP antag – human MC4R cAMP antagonism confirmation; AID 602195; shares compounds with MC4R antag cAMP; inhibition, % at 6.5 µM; actives 27% (n = 1,600); MC4R-expressing cells, MTII-stimulated cAMP, TR-FRET; in the data active means inhibition above about 29%;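 further: 0% = agonist stimulated wells alone and 100% = agonist stimulated wells plus saturating reference antagonist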
ABHD5-PLIN5 conf – confirmation of human ABHD5-PLIN5 interaction inhibitors | shares compounds with ABHD5 PLIN5 PPI | biochemical ABHD5-PLIN5 interaction, luminescence | inhibition, % at 4 µM | actives 67% (n = 2,200); in the data active means inhibition above about 23%;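 further: 0% = DMSO vehicle wells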
HNF4 counter – HNF4 split-luciferase signal hit, counter-screen; shares compounds with ABHD5 PLIN5 PPI; HNF4 dimerization, luminescence, biochemical; inhibition, % at 4 µM; actives 77% (n = 2,200); AID 651674;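 active means mean inhibition across replicate wells exceeding the computed hit threshold, cut at about 13% in these data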;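 further: light from luciferase halves that rejoin when HNF4 fusion proteins dimerize; 0% = DMSO only wells and the 100% control is not given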
The depositor's hits bear a star; · = no result shown; ! = not confirmed by another sample. Rows were chosen to be rich in hits. Some 3% of all compounds tested hit in one or more screens of this group.

SMILES	MC4R ag barr	B2AR ag	ABHD5 PLIN5 PPI	MC4R antag cAMP	PfG6PD inh	PfGluPho conf	Diaphorase 10uM	Diaphorase 30uM	ABHD5-PLIN5 conf	HNF4 counter	others
CN(C)c1ccc(C=c2c3cc([N+](=O)[O-])ccc3n3c2cc(-c2ccccc2)[n+]3C)cc1	-3	24	26*	-1	120*	93*	24	24	101*	48*
Cc1ccccc1Nc1cc(C)c2c(O)cccc2n1	0	0	-3	1	16	·	·	·	·	·
Cn1c(=O)[nH]c(=O)c2c1nc([N+](=O)[O-])n2Cc1ccccc1	1	67*	24*	-7	86*	88*	50	51*	62*	59*
O=c1[nH]c(CSc2ccccn2)nc2c1oc1ccccc12	-1	17	-9	15	5	·	·	·	·	·
O=C(CSc1nc2ccccc2[nH]1)c1c[nH]c2ccccc12	0	-10	5	-7	13	·	·	·	·	·
CC(=O)N(C1=C(Cl)C(=O)c2ccccc2C1=O)C1CCCCC1	-2	64*	33*	10	116*	113*	98*	95*	84*	110*
O=C1C(Cl)=C(NC(=O)c2ccccc2)C(=O)C(Cl)=C1NC(=O)c1ccccc1	-3	56*	71*	-29	114*	110*	86*	61*	103*	110*
O=[N+]([O-])c1c(Nc2ccc(O)cc2)cc(Cl)c2nonc12	-7	81*	58*	-43	60*	23	·	·	83*	101*
COc1ccc(C[C@@H]2OC3(C=CC(=O)C=C3)O[C@H]2Cc2ccc(OC)cc2)cc1	-3	52*	100*	60*	62*	20	·	·	104*	108*	U2OS cAMP counter=35*;MC4R cAMP antag=34*
CCSc1nc2sc3c(c2c(=O)n1-c1ccccc1C)CCN(C)C3	0	12	1	-3	3	·	·	·	·	·
COc1cc(C(=O)C(=O)c2cc(OC)c(O)c(OC)c2)cc(OC)c1O	-1	-5	-1	1	4	·	·	·	·	·
O=C1CC(c2ccccc2F)c2cc3c(cc2N1)CCC3 (centres undefined)	0	10	-3	-5	5	·	·	·	·	·
CC(=O)Nc1ccc(S(=O)(=O)NC2CC2)cc1	-1	1	-7	0	-6	·	·	·	·	·
CCOC(=O)C1(Cc2ccc(Cl)cc2)CCN(C(=O)c2cscn2)CC1	-3	1	-1	3	-4	·	·	·	·	·
O=C(NCc1ccncc1)c1ccc(S(=O)(=O)Nc2ccccc2)cc1	-1	-2	6	4	11	·	·	·	·	·
Fc1ccc(-[n+]2nc(Nc3ccccc3)sc2-c2c3ccccc3cc3ccccc23)cc1	7	32	25*	-6	132*	82*	78*	60*	4	6
COc1cc(N(C)C)ccc1C=c1c2ccccc2n2c1cc(-c1ccccc1)[n+]2C	-5	-69	24*	-23	83*	76*	14	11	22	26*
O=C(CN1C(=O)c2cccc([N+](=O)[O-])c2C1=O)N1CCc2ccccc2C1	0	·	-9	25	8	·	·	·	·	·
O=C1C=CC(=O)N1c1ccc2c(c1)C(NC(=O)C(F)(F)F)c1ccccc1-2 (centres undefined)	-4	22	34*	71*	98*	51*	-40	-30	56*	99*
O=c1c2ccccc2sn1-c1nccs1	-2	1	81*	38*	112*	115*	-25	-24	86*	118*	U2OS cAMP counter=0;MC4R cAMP antag=0
COC1CC(C)C(OC)c2cc(O)cc(c2O)NC(=O)C(C)=CC=CC(C)C(OC(N)=O)C(C)=CC(C)C1OC (centres undefined)	-1	1	43*	-8	105*	106*	82*	82*	52*	93*
CC1=NOC(=O)/C1=C\c1ccc(-c2cc(Cl)ccc2Cl)o1	1	80*	39*	-3	80*	11	·	·	85*	86*
CCCCCCCCSC1=CC(=O)C(OC)=C(OC)C1=O	-1	·	65*	-5	125*	86*	67*	39	100*	104*
O=C1C(SCCO)=C(SCCO)C(=O)c2ccccc21	-4	-48	97*	97*	119*	107*	87*	84*	104*	111*	U2OS cAMP counter=102*;MC4R cAMP antag=143*
Cc1ccc(C(=O)NC(=S)Nc2nc(-c3cccc([N+](=O)[O-])c3)cs2)c(Cl)c1	5	9	-5	1	-19	·	·	·	·	·
SMILES	MC4R ag barr	B2AR ag	ABHD5 PLIN5 PPI	MC4R antag cAMP	PfG6PD inh	PfGluPho conf	Diaphorase 10uM	Diaphorase 30uM	ABHD5-PLIN5 conf	HNF4 counter	others
O=C(ON=C1CCN(c2ccc([N+](=O)[O-])cc2)CC1)c1ccccc1	-1	4	-3	4	12	·	·	·	·	·
OC[C@@H]1CN(CCNc2ccccc2)C[C@H](n2cnc3c(NCc4ccncc4)ncnc32)O1	0	·	4	-3	·	·	·	·	·	·
CN(C)S(=O)(=O)c1cccc(NC(=O)COC(=O)c2cc3ccccc3oc2=O)c1	3	-1	-11	15	-10	·	·	·	·	·
C=CC(=O)N1C/C(=C/c2ccc(Cl)cc2)C(=O)/C(=C\c2ccc(Cl)cc2)C1	-3	25	94*	45*	76*	26	·	·	104*	110*	U2OS cAMP counter=22*;MC4R cAMP antag=21
Cc1ccc(/C(C#N)=C\c2ccc(N3CCOCC3)o2)cc1	4	-38	88*	20	72*	-2	·	·	62*	106*
CCC(=O)OCOc1ccc(/C=C2/CCC(CN(C)C)C2=O)cc1 (centres undefined)	-3	17	51*	15	84*	56*	-33	-23	95*	109*
CN(C)/C=N/C1=C(C#N)C(c2cccs2)c2ccc3ccccc3c2O1 (centres undefined)	-3	21	2	-21	10	·	·	·	·	·
CCN1CCN(Cc2ccc(NC(=O)c3ccc(C)c(/C=C/c4cnc(Nc5cc(N6CCNCC6)nc(C)n5)cn4)c3)cc2C(F)(F)F)CC1	5	-54	28*	2	66*!	31	·	·	36*	5
O=C(O)C(Cc1ccccc1)N1C(=O)C=CC1=O (centres undefined)	-1	·	75*	-4	90*	85*	18	2	67*	107*

Source: PubChem BioAssay (several laboratories)
